# Calls of active or inactive are those of the source. The rule behind the calls is not given here.
# Assays:
# Neutrophil [1] = assay: Inhibition of LPS-induced delay of apoptosis in human neutrophils assessed as early apoptotic cells at 2.5 uM preincubated for 1 hr followed by LPS stimulation and measured after 24 hrs by Annexin V-FITC/propidium iodide staining based flow cytometry (reference value: 13 +/- 1.9%); type: functional; design: scale not given: the % may be the effect or the level left
# Neutrophil [2] = assay: Inhibition of LPS-induced delay of apoptosis in human neutrophils assessed as late apoptotic cells at 2.5 uM preincubated for 1 hr followed by LPS stimulation and measured after 24 hrs by Annexin V-FITC/propidium iodide staining based flow cytometry (reference value: 9.5 +/- 1.8%); type: functional; design: scale not given: the % may be the effect or the level left
# Neutrophil [3] = assay: Inhibition of LPS-stimulated TNFalpha production in human neutrophils at 2.5 uM after 24 hrs by ELISA; type: functional, cell-based
# Outline: (§1)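 Human neutrophils were preincubated with compound, then LPS-stimulated. TNF-α in the culture medium was measured by ELISA 24 h after LPS. Three separate experiments used neutrophils from independent donors, each assayed in duplicate; mean ± SEM; Dunnett's test versus the stimulated control.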
# Neutrophil [4] = assay: Inhibition of fMLP/cytochalasin A-stimulated elastase release in human neutrophils assessed as elastase level at 50 uM preincubated for 15 mins followed by fMLP/cytochalasin A stimulation and measured after 15 mins by SAAVNA substrate based spectrophotometric method (reference value: 100%); design: scale not given: the % may be the effect or the level left
# Neutrophil [5] = assay: Inhibition of LPS-induced delay of apoptosis in human neutrophils assessed as viable cells at 2.5 uM preincubated for 1 hr followed by LPS stimulation and measured after 24 hrs by Annexin V-FITC/propidium iodide staining based flow cytometry (reference value: 75.4 +/- 1.1%); type: functional; details: read-out: Activity
# [6] = Anti-inflammatory activity in human PMN assessed as inhibition of fMLP/cytochalasin A-induced CD11b/CD18 expression by measuring CD11b/CD18 expression level at 50 uM preincubated for 30 mins followed by fMLP/cytochalasin A addition and measured after 30 mins by flow cytometry relative to control; type: functional; design: scale not given: the % may be the effect or the level left
# Outline: (§2)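 Neutrophils preincubated with compound before stimulation with cytochalasin A combined with f-MLP; surface CD11b expression read by flow cytometry. Compounds from 10 mM DMSO stock diluted in buffer or RPMI 1640. Mean ± SEM of three experiments on neutrophils from independent donors, Dunnett's post hoc test versus stimulated control.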
# Neutrophil [7] = assay: Inhibition of LPS-stimulated TNFalpha production in human neutrophils at 50 uM after 24 hrs by ELISA; type: functional, cell-based; outline: as §1
# Neutrophil [8] = assay: Inhibition of LPS-stimulated IL-8 production in human neutrophils at 2.5 uM after 24 hrs by ELISA; type: functional, cell-based
# [9] = Anti-inflammatory activity in human PMN assessed as inhibition of fMLP/cytochalasin A-induced CD11b/CD18 expression by measuring CD11b/CD18 expression level at 2.5 uM preincubated for 30 mins followed by fMLP/cytochalasin A addition and measured after 30 mins by flow cytometry relative to control; type: functional; design: scale not given: the % may be the effect or the level left; outline: as §2
# Neutrophil [10] = assay: Inhibition of LPS-induced delay of apoptosis in human neutrophils assessed as necrotic cells at 2.5 uM preincubated for 1 hr followed by LPS stimulation and measured after 24 hrs by Annexin V-FITC/propidium iodide staining based flow cytometry (reference value: 2.1 +/- 0.4%); type: functional; design: scale not given: the % may be the effect or the level left
# Homo sapiens = species: Homo sapiens; assay: Anti-inflammatory activity in human PMN assessed as inhibition of fMLP/cytochalasin A-induced CD11b/CD18 expression at 2.5 uM preincubated for 30 mins followed by fMLP/cytochalasin A addition and measured after 30 mins by flow cytometry; type: functional
# Outline: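 Freshly isolated human PMNs were preincubated with compound, then stimulated with cytochalasin A plus f-MLP. Surface CD11b was read by FACS relative to the stimulated control. Three separate experiments used neutrophils from independent donors; mean ± SEM. Compounds came from 10 mM DMSO stocks diluted in Ca2+-free HBSS/PBS pH 7.4 or RPMI 1640.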
Structure (SMILES),Activity (Neutrophil [1]) [%],Activity (Neutrophil [2]) [%],inhibition (Neutrophil [3]),Activity (Neutrophil [4]) [%],viability at 2.5 µM (Neutrophil [5]) [%],Activity [6] [%],inhibition (Neutrophil [7]),inhibition (Neutrophil [8]),Activity [9] [%],Activity (Neutrophil [10]) [%],inhibition (Homo sapiens)
CC[C@H]1OC(=O)[C@H](C)[C@@H](O[C@H]2C[C@@](C)(OC)[C@@H](O)[C@H](C)O2)[C@H](C)[C@@H](O[C@@H]2O[C@H](C)C[C@H](N(C)C)[C@H]2O)[C@](C)(OC)C[C@@H](C)C(=O)[C@H](C)[C@@H](O)[C@]1(C)O [CLARITHROMYCIN],33.7,13.3,inactive,39,49.8,31.5,Active,Active,67.7,1.1,–
O=c1c(O)c(-c2ccc(O)c(O)c2)oc2cc(O)cc(O)c12 [QUERCETIN],27,15.4,inactive,26.6,58.8,–,Active,–,–,1,inactive
